Data from ChEMBL document CHEMBL1759908, “Design, synthesis and potential 6 Hz psychomotor seizure test activity of some novel 2-(substituted)-3-{[substituted]amino}quinazolin-4(3H)-one” (Eur J Med Chem, 2011).
Active and inactive are the calls of the source.

Tests used:
[1] = Lipophilicity, log P of the compound in octanol-phosphate buffer; format: physicochemical
Procedure, shortened: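 Experimental log P was measured by octanol-phosphate buffer partition. The mixture stood 24 h at room temperature and was then equilibrated 6 h in a separating funnel. Phases were separated and membrane-filtered, and drug in the aqueous phase was quantified by UV spectroscopy.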

Mus musculus [2] = assay: Neurotoxicity in CF1 mouse assessed as minimal motor impairment at 100 mg/kg, ip after 1 min by rotarod test; format: toxicity, organism-based; set-up: dose 100 mg/kg, route intraperitoneal; settings: in vivo
Procedure, shortened: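 Neurotoxicity was scored as minimal motor impairment on the rotarod. Male CF-1 mice (18-25 g) received 100 mg/kg i.p. as a 0.5% methylcellulose suspension. Results are given as number toxic over number tested.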

Mus musculus [3] = assay: Anticonvulsant activity in CF1 mouse assessed as protection against 32 mA-current- for 3 secs induced seizure at 100 mg/kg, ip after 1 hr by 6Hz psychomotor seizure test; format: functional
Procedure, shortened: (§1)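 Male CF-1 mice (18-25 g) received 100 mg/kg i.p. as a suspension in 0.5% methylcellulose. At 0.25, 0.5, 1.0, 2.0 and 4.0 h, four mice per time point were stimulated through corneal electrodes (32 mA, 3 s, 6 Hz). Mice without psychomotor seizure behaviour were counted as protected. Results are reported as number protected over number tested.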

Mus musculus [4] = assay: Anticonvulsant activity in CF1 mouse assessed as protection against 32 mA-current- for 3 secs induced seizure at 100 mg/kg, ip after 2 hrs by 6Hz psychomotor seizure test; format: functional; procedure, shortened: as §1
Mus musculus [5] = assay: Anticonvulsant activity in CF1 mouse assessed as protection against 32 mA-current- for 3 secs induced seizure at 100 mg/kg, ip after 4 hrs by 6Hz psychomotor seizure test; format: functional, organism-based; set-up: dose 100 mg/kg; procedure, shortened: as §1
Mus musculus [6] = assay: Anticonvulsant activity in CF1 mouse assessed as protection against 32 mA-current- for 3 secs induced seizure at 100 mg/kg, ip after 0.25 hr by 6Hz psychomotor seizure test; format: functional; procedure, shortened: as §1
Mus musculus [7] = assay: Anticonvulsant activity in CF1 mouse assessed as protection against 32 mA-current- for 3 secs induced seizure at 100 mg/kg, ip after 0.5 hr by 6Hz psychomotor seizure test; format: functional; procedure, shortened: as §1
[8] = Neuroprotective activity against N-methyl-D-aspartate induced toxicity in hippocampus slices after 4 hrs propidium iodide staining; format: functional, tissue-based
Procedure, shortened: (§2)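 Organotypic hippocampal slice cultures were exposed to NMDA or kainic acid alone, or with the investigational compound, in the presence of propidium iodide. Cell death was read as propidium iodide fluorescence intensity and compared with slices given excitotoxin alone.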

[9] = Neuroprotective activity against kainic acid induced toxicity in hippocampus slices after 4 hrs propidium iodide staining; format: functional, tissue-based; procedure, shortened: as §2
Mus musculus [10] = assay: Anticonvulsant activity against 32 mA-current- for 3 secs induced seizure in ip dosed CF1 mouse after 0.5 hr by 6Hz psychomotor seizure test; format: functional
Procedure, shortened: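 Quantitative 6 Hz test in male CF-1 mice. The compound was suspended in 0.5% methylcellulose and given i.p. at 50, 100, 200 and 350 mg/kg, eight mice per dose. Mice were stimulated through corneal electrodes (32 mA, 3 s) at a 0.5 h time of peak effect. ED50 was derived from the number of mice protected per dose.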

[11] = Toxicity in ip dosed CF1 mouse after 0.5 hr; format: organism-based; settings: in vivo
Procedure, shortened: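 Quantitative toxicity test in male CF-1 mice dosed i.p. (0.5% methylcellulose suspension) at 50, 100, 200 and 350 mg/kg, eight mice per dose. Motor impairment was scored at 0.5 h and TD50 derived from the number of toxic mice over the number tested.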

Mus musculus [12] = assay: Anticonvulsant activity in CF1 mouse at 30 to 300 mg/kg, ip by maximal electroshock test; format: functional, organism-based
Procedure, shortened: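 Male CF-1 mice (18-25 g) were dosed i.p. at 30, 100 and 300 mg/kg (0.5% methylcellulose suspension). Maximal electroshock protection and neurotoxicity were assessed 30 min and 4 h after administration.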

Mus musculus [13] = assay: Anticonvulsant activity in CF1 mouse at 30 to 300 mg/kg, sc after 30 mins by subcutaneous metrazole seizure threshold test; format: functional, organism-based

SMILES	logP [1]	Activity (Mus musculus [2])	Activity (Mus musculus [4])	Activity (Mus musculus [5])	Activity (Mus musculus [7]; route intraperitoneal) [%]	also measured
O=c1c2ccccc2nc(-c2ccccc2)n1/N=C/c1ccc(Oc2ccc(F)cc2)cc1	6.21	Non-toxic	inactive	inactive	–	Activity (Mus musculus [3]; route intraperitoneal): 25%
Cc1nc2ccccc2c(=O)n1/N=C/c1ccc(Oc2ccc3c(c2)OCO3)cc1	4.01	Non-toxic	inactive	inactive	–	Activity (Mus musculus [6]): inactive; Activity (Mus musculus [3]): inactive
Cc1nc2ccccc2c(=O)n1/N=C/c1ccc(Oc2ccccc2)cc1	4.01	Non-toxic	inactive	inactive	–	Activity (Mus musculus [6]): inactive; Activity (Mus musculus [3]): inactive
Cc1ccc(Oc2ccc(/C=N/n3c(C)nc4ccccc4c3=O)cc2)cc1	4.32	Non-toxic	–	inactive	75	Activity (Mus musculus [6]; route intraperitoneal): 50%; Activity (Mus musculus [4]; route intraperitoneal): 25%
Cc1nc2ccccc2c(=O)n1/N=C/c1ccc(Oc2ccc(Br)cc2)cc1	4.64	Non-toxic	–	inactive	50	Activity (Mus musculus [6]): inactive
Cc1cc(Oc2ccc(/C=N/n3c(-c4ccccc4)nc4ccccc4c3=O)cc2)ccc1Cl	6.52	Non-toxic	–	inactive	100	Activity [8]: inactive; Activity [9]: inactive; ED50 (Mus musculus [10]): > 350 mg/kg; TD50 at 0.5 h [11]: > 350 mg/kg; Activity (Mus musculus [6]; route intraperitoneal): 75%; Activity (Mus musculus [3]; route intraperitoneal): 25%; Activity (Mus musculus [4]; route intraperitoneal): 25%; Activity (Mus musculus [7]): Active
CCCc1nc2ccccc2c(=O)n1/N=C/c1ccc(Oc2ccc(Cl)cc2)cc1	5.78	Non-toxic	inactive	inactive	–	Activity (Mus musculus [6]; route intraperitoneal): 50%; Activity (Mus musculus [3]): inactive; Activity (Mus musculus [7]): inactive
CCCc1nc2ccccc2c(=O)n1/N=C/c1ccc(Oc2ccc([N+](=O)[O-])cc2)cc1	5.18	Non-toxic	inactive	inactive	–	Activity (Mus musculus [7]): inactive
Cc1nc2ccccc2c(=O)n1/N=C/c1ccc(Oc2ccc([N+](=O)[O-])cc2)cc1	4.01	Non-toxic	–	inactive	–	–
CCCc1nc2ccccc2c(=O)n1/N=C/c1ccc(Oc2ccc(Cl)c(C)c2)cc1	6.02	Non-toxic	–	inactive	–	Activity (Mus musculus [6]; route intraperitoneal): 50%
Cc1nc2ccccc2c(=O)n1/N=C/c1ccc(Oc2ccc3ccccc3c2)cc1	5.22	Non-toxic	inactive	inactive	50	Activity (Mus musculus [6]): inactive; Activity (Mus musculus [3]): inactive
O=C1Nc2ccccc2/C1=N\n1c(-c2ccccc2)nc2ccccc2c1=O	4.03	–	–	–	–	Activity (Mus musculus [12]): inactive; Activity (Mus musculus [13]): inactive
Cc1ccc(Oc2ccc(/C=N/n3c(-c4ccccc4)nc4ccccc4c3=O)cc2)cc1	6.29	–	–	–	–	Activity (Mus musculus [12]): inactive; Activity (Mus musculus [13]): inactive
CCCc1nc2ccccc2c(=O)n1/N=C/c1ccc(Oc2ccc(F)cc2)cc1	5.22	Non-toxic	inactive	inactive	–	Activity (Mus musculus [3]): inactive; Activity (Mus musculus [7]): inactive
O=c1c2ccccc2nc(-c2ccccc2)n1/N=C/c1ccc(Oc2ccc3c(c2)OCO3)cc1	6.01	Non-toxic	inactive	inactive	–	Activity (Mus musculus [3]): inactive; Activity (Mus musculus [7]): inactive
CCCc1nc2ccccc2c(=O)n1/N=C/c1ccc(Oc2ccccc2)cc1	5.2	Non-toxic	inactive	inactive	–	Activity (Mus musculus [6]): inactive
Cc1nc2ccccc2c(=O)n1/N=C/c1ccc(Oc2ccc(F)cc2)cc1	4.21	Non-toxic	–	inactive	–	Activity (Mus musculus [6]): inactive; Activity (Mus musculus [3]; route intraperitoneal): 50%
O=c1c2ccccc2nc(-c2ccccc2)n1/N=C/c1ccc(Oc2ccc(Cl)cc2)cc1	6.38	–	–	–	–	Activity (Mus musculus [12]): inactive; Activity (Mus musculus [13]): inactive
CCCc1nc2ccccc2c(=O)n1/N=C1/C(=O)Nc2ccccc21	3.23	Non-toxic	–	inactive	50	Activity (Mus musculus [6]; route intraperitoneal): 75%; Activity (Mus musculus [3]; route intraperitoneal): 50%; Activity (Mus musculus [4]; route intraperitoneal): 25%
O=c1c2ccccc2nc(-c2ccccc2)n1/N=C/c1ccc(Oc2ccc3ccccc3c2)cc1	6.53	–	–	–	–	Activity (Mus musculus [12]): inactive; Activity (Mus musculus [13]): inactive
CCCc1nc2ccccc2c(=O)n1/N=C/c1ccc(Oc2ccc3ccccc3c2)cc1	6.12	Non-toxic	inactive	inactive	50	Activity (Mus musculus [6]; route intraperitoneal): 50%; Activity (Mus musculus [3]; route intraperitoneal): 25%
O=c1c2ccccc2nc(-c2ccccc2)n1/N=C/c1ccc(Oc2ccc(Br)cc2)cc1	6.39	–	–	–	–	–
O=c1c2ccccc2nc(-c2ccccc2)n1/N=C/c1ccc(Oc2ccccc2)cc1	6.13	–	–	–	–	Activity (Mus musculus [12]): inactive; Activity (Mus musculus [13]): inactive
Cc1nc2ccccc2c(=O)n1/N=C1/C(=O)Nc2ccccc21	2.23	Non-toxic	inactive	inactive	–	Activity (Mus musculus [6]): inactive; Activity (Mus musculus [3]): inactive
CCCc1nc2ccccc2c(=O)n1/N=C/c1ccc(Oc2ccc(Br)cc2)cc1	5.88	Non-toxic	inactive	inactive	25	Activity (Mus musculus [6]; route intraperitoneal): 50%; Activity (Mus musculus [3]; route intraperitoneal): 50%
Cc1cc(Oc2ccc(/C=N/n3c(C)nc4ccccc4c3=O)cc2)ccc1Cl	4.41	Non-toxic	inactive	inactive	50	Activity (Mus musculus [6]; route intraperitoneal): 50%; Activity (Mus musculus [3]; route intraperitoneal): 25%
CCCc1nc2ccccc2c(=O)n1/N=C/c1ccc(Oc2ccc3c(c2)OCO3)cc1	4.82	–	–	–	–	–
O=c1c2ccccc2nc(-c2ccccc2)n1/N=C/c1ccc(Oc2ccc([N+](=O)[O-])cc2)cc1	6.12	–	–	–	–	Activity (Mus musculus [12]): inactive; Activity (Mus musculus [13]): inactive
Cc1nc2ccccc2c(=O)n1/N=C/c1ccc(Oc2ccc(Cl)cc2)cc1	4.6	–	–	–	–	–
CCCc1nc2ccccc2c(=O)n1/N=C/c1ccc(Oc2ccc(C)cc2)cc1	5.45	Non-toxic	inactive	inactive	50	Activity (Mus musculus [6]): inactive; Activity (Mus musculus [3]): inactive
